Reference: ChEMBL document CHEMBL1142406, “2-Heteroarylimino-5-benzylidene-4-thiazolidinones analogues of 2-thiazolylimino-5-benzylidene-4-thiazolidinones with antimicrobial activity: synthesis and structure-activity relationship” (2008)
In brackets after ≈: the same amount, converted by molar mass. Activity calls are given as the source filed them. The rule behind the calls is not given here.

Key:
[1] = tested on: Bacillus subtilis; experiment: Antimicrobial activity against Bacillus subtilis ATCC 6633 by broth dilution technique; format: functional
Procedure, shortened: (§1)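 Broth dilution in Mueller Hinton Broth. Compounds are dissolved in DMSO (never above 1% v/v final) and serially diluted. MIC is the lowest concentration giving complete growth inhibition.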

[2] = tested on: Priestia megaterium; experiment: Antimicrobial activity against Bacillus megaterium by broth dilution technique; format: functional; procedure, shortened: as §1
[3] = tested on: Micrococcus luteus; experiment: Antimicrobial activity against Sarcina lutea by broth dilution technique; format: functional; procedure, shortened: as §1
[4] = tested on: Staphylococcus aureus; experiment: Antimicrobial activity against Staphylococcus aureus ATCC 25923 by broth dilution technique; format: functional; procedure, shortened: as §1
[5] = tested on: Staphylococcus aureus; experiment: Antimicrobial activity against penicillin-resistant Staphylococcus aureus by broth dilution technique; format: functional
Procedure, shortened: (§2)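 Broth dilution in Mueller Hinton Broth with compounds predissolved in DMSO (at most 1% v/v). Final concentrations ranged from 100 to 0.0015, and the inoculum was 5.10⁴ bacteria/mL. Plates were incubated at 37 °C for 24 h. MIC was taken as the lowest concentration giving complete growth inhibition.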

[6] = tested on: Staphylococcus epidermidis; experiment: Antimicrobial activity against penicillin-resistant Staphylococcus epidermidis by broth dilution technique; format: functional; procedure, shortened: as §2
[7] = tested on: Staphylococcus haemolyticus; experiment: Antimicrobial activity against Staphylococcus haemolyticus by broth dilution technique; format: functional; procedure, shortened: as §1
[8] = tested on: Streptococcus agalactiae; experiment: Antimicrobial activity against Streptococcus agalactiae by broth dilution technique; format: functional; procedure, shortened: as §1
[9] = tested on: Enterococcus faecalis; experiment: Antimicrobial activity against Streptococcus faecalis by broth dilution technique; format: functional; procedure, shortened: as §1
[10] = tested on: Enterococcus faecium; experiment: Antimicrobial activity against Streptococcus faecium by broth dilution technique; format: functional; procedure, shortened: as §1
[11] = tested on: Streptococcus pyogenes; experiment: Antimicrobial activity against Streptococcus pyogenes by broth dilution technique; format: functional
Procedure, shortened: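 Tryptose Phosphate Broth dilution. Compounds are dissolved in DMSO, with DMSO at most 1% v/v final. MIC is taken as the lowest concentration with complete growth inhibition.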

[12] = tested on: Haemophilus influenzae; experiment: Antimicrobial activity against Haemophilus influenzae by broth dilution technique; format: functional
Procedure, shortened: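 Haemophilus Test Medium broth dilution. Compounds in DMSO are added to final dilutions, with DMSO at most 1% v/v. MIC is the lowest concentration completely inhibiting growth.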

[13] = tested on: Bacillus thuringiensis; experiment: Antimicrobial activity against Bacillus thuringiensis var. kurstaki BGSC 4D1 by broth dilution technique; format: functional; conditions: serovar kurstaki; procedure, shortened: as §1
[14] = tested on: Saccharomyces cerevisiae; experiment: Antimicrobial activity against Saccharomyces cerevisiae ATCC 9763 by broth dilution technique; format: functional
Procedure, shortened: (§3)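 Fungi are tested by Sabouraud Liquid Medium dilution. Compounds are in DMSO, with DMSO at most 1% v/v final. Inoculum is 1×10³ fungi/mL, incubated 48 h at 30 °C. MIC is the lowest concentration completely inhibiting growth. For MFC, 100 µL of clear mixtures is subcultured into 1 mL fresh medium and read after 48 h at 30 °C.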

[15] = tested on: Aspergillus niger; experiment: Antimicrobial activity against Aspergillus niger ATCC 6275 by broth dilution technique; format: functional; procedure, shortened: as §3
[16] = tested on: Candida tropicalis; experiment: Antimicrobial activity against Candida tropicalis ATCC 1369 by broth dilution technique; format: functional; procedure, shortened: as §3
[17] = tested on: Staphylococcus epidermidis; experiment: Antimicrobial activity against Staphylococcus epidermidis ATCC 12228 by broth dilution technique
[18] = tested on: Escherichia coli; experiment: Antimicrobial activity against Escherichia coli SPA27 upto 100 ug/ml by broth dilution technique; format: functional, organism-based; procedure, shortened: as §1
[19] = tested on: Candida tropicalis; experiment: Antimicrobial activity against Candida tropicalis ATCC 1369 upto 100 ug/ml by broth dilution technique; format: functional, organism-based; procedure, shortened: as §3
[20] = tested on: Aspergillus niger; experiment: Antimicrobial activity against Aspergillus niger ATCC 6275 upto 100 ug/ml by broth dilution technique; format: functional, organism-based; procedure, shortened: as §3
[21] = tested on: Saccharomyces cerevisiae; experiment: Antimicrobial activity against Saccharomyces cerevisiae ATCC 9763 upto 100 ug/ml by broth dilution technique; format: functional, organism-based; procedure, shortened: as §3

Row | SMILES | MIC [1] [µg/mL] | MIC [2] [µg/mL] | MIC [3] [µg/mL] | MIC [4] [µg/mL] | MIC [5] [µg/mL] | MIC [6] [µg/mL] | MIC [7] [µg/mL] | MIC [8] [µg/mL] | MIC [9] [µg/mL] | MIC [10] [µg/mL] | MIC [11] [µg/mL] | MIC [12] [µg/mL] | MIC [13] [µg/mL] | MIC [17] [µg/mL] | Activity [18] | Activity [19] | Activity [20] | Activity [21] | also measured
1 | O=C1CS/C(=N/c2nc3ccccc3s2)N1 | 12 (≈ 48.1 µM) | 25 (≈ 100 µM) | 50 (≈ 201 µM) | 25 (≈ 100 µM) | 25 (≈ 100 µM) | 100 (≈ 401 µM) | 50 (≈ 201 µM) | > 100 | > 100 | > 100 | > 100 | 0.7 (≈ 2.81 µM) | 25 (≈ 100 µM) | 100 (≈ 401 µM) | – | – | – | – | MIC [14]: 50 µg/mL (≈ 201 µM); MIC [15]: 25 µg/mL (≈ 100 µM); MIC [16]: 50 µg/mL (≈ 201 µM)
2 | O=C1N/C(=N/c2nsc3ccccc23)S/C1=C\c1ccccc1[N+](=O)[O-] | > 100 | > 100 | > 100 | 3 (≈ 7.84 µM) | 50 (≈ 131 µM) | > 100 | > 100 | > 100 | 100 (≈ 261 µM) | > 100 | > 100 | 1.5 (≈ 3.92 µM) | 3 (≈ 7.84 µM) | > 100 | inactive | inactive | inactive | inactive | –
3 | O=C1N/C(=N\c2nccs2)S/C1=C\c1ccccc1[N+](=O)[O-] | 6 (≈ 18.1 µM) | 3 (≈ 9.03 µM) | 12 (≈ 36.1 µM) | 6 (≈ 18.1 µM) | 3 (≈ 9.03 µM) | 25 (≈ 75.2 µM) | 12 (≈ 36.1 µM) | 12 (≈ 36.1 µM) | 50 (≈ 150 µM) | 25 (≈ 75.2 µM) | 25 (≈ 75.2 µM) | 0.7 (≈ 2.11 µM) | 6 (≈ 18.1 µM) | 12 (≈ 36.1 µM) | inactive | inactive | inactive | inactive | –
4 | O=C1CS/C(=N\c2nsc3ccccc23)N1 | 50 (≈ 201 µM) | 100 (≈ 401 µM) | > 100 | > 100 | > 100 | > 100 | > 100 | > 100 | > 100 | > 100 | > 100 | 3 (≈ 12 µM) | > 100 | > 100 | inactive | inactive | inactive | inactive | –
